Results on 19 molecules are retold here after article PMC5689068 (ACS chemical neuroscience, 2016).

Data set [1] is described as follows: In vitro stability in rat plasma. The format is in vitro ADME. The settings on record: rat; for half-life: plasma, t1/2 in rat plasma, 37 °C.
Data set [2] concerns the target BK receptors. Put plainly: Radioligand competition binding assay with [3H]BK in rat brain membranes. The following applies: for IC50: read-out: IC50, BK receptors, [3H]BK; for IC50 / log[IC50], BK receptors, [3H]BK: pH 6.8, rat brain membranes, 1 nM [3H]BK; for affinity at the BK receptors (in words): D-amino acid substitutions. (Displacement assays read how much labelled ligand stays bound in the presence of the test substance.)

Data set [3] concerns the target BK receptors. The settings on record: competition assay using 1 nM [3H]DALKD, cited from earlier work.
The nature of data set [4]: In vitro stability in human plasma. The format is in vitro ADME. The following applies: human plasma. The procedure, abridged:
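Test compound stock (50 mg/mL in water) was diluted 5-fold into lithium-heparin human plasma and incubated at 37 °C. Samples were taken at 1, 2, 4, 6, 12 and 24 h, quenched with EtOH and centrifuged. Supernatant was run on C-18 RP-HPLC (10–90% acetonitrile, 40 min). t1/2 = 0.693/b, where b is the slope of ln(fraction parent remaining) versus time. Three independent experiments.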

Another data set deals with naïve rats. Kind of data set: von Frey filament and Infra-Red tests in naïve rats. The format is in vivo, rat. The following applies: i.th. injection 3 nmol, alone. The method, boiled down:
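Nonfasted male Sprague-Dawley rats (250–300 g) carried i.th. catheters placed through the atlanto-occipital membrane to lumbar level under ketamine/xylazine (80/12 mg/kg i.p.). Naïve rats received Dyn A-(2–13) with or without test compound (3 nmol/5 µL i.th.). Tests were run every 20 min up to 120 min. Infrared paw withdrawal latency was calibrated to ~20 s on the uninjured paw; von Frey thresholds used the up-down/Dixon method. One-way ANOVA, p ≤ 0.05.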

Like-named read-outs stand apart in the source and are kept apart here. Where a SMILES comes first, the peptide text is derived from it. [ ]: non-standard residue; d: D form. Oic = O=C(O)[C@@H]1C[C@@H]2CCCC[C@@H]2N1; dTic = O=C(O)[C@H]1Cc2ccccc2CN1; 2Thi = N[C@@H](Cc1cccs1)C(=O)O; Nle = CCCC[C@H](N)C(=O)O; Orn = NCCC[C@H](N)C(=O)O

What is called half-life is the time in which the quantity being followed falls by half. By fraction remaining is commonly meant the share of the starting amount still present when the sample was taken. The low end stands for a greater loss, the high end for greater stability. In data set [1] (24 h study), `CCCC[C@H](NC(=O)[C@H](Cc1ccccc1)NC(C)=O)C(=O)N[C@@H](CCCNC(=N)N)C(=O)N[C@@H](CCCC)C(=O)N[C@@H](CCCNC(=N)N)C(=O)N1CCC[C@H]1C(=O)N[C@@H](CCCNC(=N)N)C(=O)O` [compound 5, Ac-Phe-Nle-Arg-Nle-Arg-Pro-Arg-OH] (Ac-F[Nle]R[Nle]RPR-OH) had a half-life of 3.4 h. The molecule also had a fraction remaining at 24 h, 10 mg/mL in data set [1] (rat plasma) of 0%.
What is called IC50 is the midpoint of a concentration-inhibition curve. Consider `CC[C@H](C)[C@H](NC(=O)[C@H](CCCNC(=N)N)NC(=O)[C@H](CC(C)C)NC(=O)[C@@H](N)Cc1ccccc1)C(=O)N[C@@H](CCCNC(=N)N)C(=O)N1Cc2ccccc2C[C@@H]1C(=O)N[C@@H](CCCCN)C(=O)O` [compound 8, H-Phe-Leu-Arg-Ile-Arg-D-Tic-Lys-OH] (H-FLRIR[dTic]K-OH), for which the IC50 on BK receptors [2] is greater than 10000 nM.
In the case of `CCCC[C@H](NC(=O)[C@H](CCCNC(=N)N)NC(=O)[C@H](CCCC)NC(=O)[C@@H](N)Cc1ccccc1)C(=O)N[C@@H](CCCNC(=N)N)C(=O)N1CCC[C@H]1C(=O)N[C@@H](CCCNC(=N)N)C(=O)O` [compound 4, H-Phe-Nle-Arg-Nle-Arg-Pro-Arg-OH] (H-F[Nle]R[Nle]RPR-OH), the half-life in data set [1] (24 h study) is 1.2 h. The fraction remaining at 24 h, 10 mg/mL in data set [1] (rat plasma) was 0%. At BK receptors [3], the “log[IC50], BK receptors” value is −7.06 ± 0.10. Besides, at BK receptors [3] (read-out: IC50, BK receptors), the half-maximal inhibitory concentration (IC50) was 86 nM.
Regarding `CC[C@H](C)[C@H](NC(=O)[C@H](CCCNC(=N)N)NC(=O)[C@@H](CC(C)C)NC(=O)[C@H](N)Cc1ccccc1)C(=O)N[C@@H](CCCNC(=N)N)C(=O)N1CCC[C@H]1C(=O)N[C@@H](CCCCN)C(=O)O` [compound 19, H-D-Phe-D-Leu-Arg-Ile-Arg-Pro-Lys-OH], in the data set with BK receptors [2], the “affinity at the BK receptors (in words)” value is “completely abolished affinity” and the IC50 is greater than 10000 nM.
For the molecule `CC[C@H](C)[C@H](NC(=O)[C@@H](CCCNC(=N)N)NC(=O)[C@H](CC(C)C)NC(=O)[C@H](N)Cc1ccccc1)C(=O)N[C@@H](CCCNC(=N)N)C(=O)N1CCC[C@H]1C(=O)N[C@@H](CCCCN)C(=O)O` [compound 18, H-D-Phe-Leu-D-Arg-Ile-Arg-Pro-Lys-OH], in the data set on BK receptors [2], the “affinity at the BK receptors (in words)” value is “completely abolished affinity” and the IC50 is greater than 10000 nM.
As for `CC[C@@H](C)[C@@H](NC(=O)[C@H](CCCNC(=N)N)NC(=O)[C@H](CC(C)C)NC(=O)[C@@H](N)Cc1ccccc1)C(=O)N[C@@H](CCCNC(=N)N)C(=O)N1CCC[C@H]1C(=O)N[C@@H](CCCCN)C(=O)O` [compound 14, H-Phe-Leu-Arg-D-Ile-Arg-Pro-Lys-OH], on BK receptors [2], the IC50 is greater than 10000 nM. In data set [1] (24 h study), the half-life is 3.3 h. The molecule further gave an amount remaining at 24 h, 10 mg/mL in data set [1] (rat plasma) of 0%.
On to `CC[C@H](C)[C@H](NC(=O)[C@H](CCCN)NC(=O)[C@H](CC(C)C)NC(=O)[C@@H](N)Cc1ccccc1)C(=O)N[C@@H](CCCN)C(=O)N1CCC[C@H]1C(=O)N[C@@H](CCCN)C(=O)O` [compound 6, H-Phe-Leu-Orn-Ile-Orn-Pro-Orn-OH] (H-FL[Orn]I[Orn]P[Orn]-OH), for which, at BK receptors [2], the “log[IC50], BK receptors, [3H]BK” value is listed as −6.29 ± 0.12 and the IC50 came out at 510 nM.
`CC[C@H](C)[C@H](NC(=O)[C@H](CCCNC(=N)N)NC(=O)[C@H](CC(C)C)NC(=O)[C@@H](N)Cc1ccccc1)C(=O)N[C@@H](CCCNC(=N)N)C(=O)N1CCC[C@H]1C(=O)N[C@H](CCCCN)C(=O)O` [compound 11, H-Phe-Leu-Arg-Ile-Arg-Pro-D-Lys-OH]: on BK receptors [2], the “log[IC50], BK receptors, [3H]BK” value is given as −6.03 ± 0.14 and the IC50 was 830 nM. The molecule further returned a share remaining at 24 h, 10 mg/mL in data set [1] (rat plasma) of 0%.
On to `CC[C@H](C)[C@H](NC(=O)[C@H](CCCNC(=N)N)NC(=O)[C@H](CC(C)C)NC(=O)[C@@H](N)Cc1ccccc1)C(=O)N[C@@H](CCCNC(=N)N)C(=O)N1[C@H](C(=O)N[C@@H](CCCCN)C(=O)O)C[C@@H]2CCCC[C@@H]21` [compound 10, H-Phe-Leu-Arg-Ile-Arg-Oic-Lys-OH] (H-FLRIR[Oic]K-OH), for which, on BK receptors [2], the “log[IC50], BK receptors, [3H]BK” value is recorded as −5.82 ± 0.10 and the 50% inhibitory concentration (IC50) worked out at 1500 nM.
Take `CC[C@H](C)[C@H](NC(=O)[C@H](CCCNC(=N)N)NC(=O)[C@H](CC(C)C)NC(=O)[C@@H](N)Cc1ccccc1)C(=O)N[C@@H](CCCNC(=N)N)C(=O)N1CCC[C@@H]1C(=O)N[C@@H](CCCCN)C(=O)O` [compound 12, H-Phe-Leu-Arg-Ile-Arg-D-Pro-Lys-OH]: on BK receptors [2], the IC50 is greater than 10000 nM.
H-FLRIR[2Thi]K-OH [compound 9]: on BK receptors [2], the “log[IC50], BK receptors, [3H]BK” value is recorded as −5.99 ± 0.20 and the IC50 was found to be 1000 nM.
On to `CC[C@H](C)[C@H](NC(=O)[C@H](CCCNC(=N)N)NC(=O)[C@H](CC(C)C)N(C)C(=O)[C@@H](N)Cc1ccccc1)C(=O)N[C@@H](CCCNC(=N)N)C(=O)N1CCC[C@H]1C(=O)N[C@@H](CCCCN)C(=O)O` [compound 21, H-Phe-NMeLeu-Arg-Ile-Arg-Pro-Lys-OH], for which the half-life was greater than 4000 h in data set [1] (24 h study) and 65 h in data set [1] (calculated from a 5 day stability test). Moreover, the fraction remaining at 24 h, 10 mg/mL in data set [1] (rat plasma) stood at 100 ± 16%; in data set [4] (human) it was 96 ± 5%. The same molecule returned an amount remaining at 120 h, 10 mg/mL in data set [1] (rat plasma) of 31%. Further, in data set [4] (after a 24 h incubation), the “Intact (%)” value is “more than 95%”.
On to Dyn A-(2–13) [reference compound], for which, in the data set with naïve rats, the “paw withdrawal latency (Infra-Red test)” value was “reduced” and the “paw withdrawal threshold (von Frey filament test)” value is listed as “reduced”.
In the case of `CC[C@H](C)[C@H](NC(=O)[C@H](CCCNC(=N)N)NC(=O)[C@H](CC(C)C)NC(=O)[C@@H](N)Cc1ccccc1)C(=O)N[C@H](CCCNC(=N)N)C(=O)N1CCC[C@H]1C(=O)N[C@@H](CCCCN)C(=O)O` [compound 13, H-Phe-Leu-Arg-Ile-D-Arg-Pro-Lys-OH], on BK receptors [2], the “log[IC50], BK receptors, [3H]BK” value is listed as −5.23 ± 0.12 and the IC50 was determined as 5900 nM.
On to `CC[C@H](C)[C@H](NC(=O)[C@H](CCCNC(=N)N)NC(=O)[C@H](CC(C)C)NC(=O)[C@H](N)Cc1ccccc1)C(=O)N[C@@H](CCCNC(=N)N)C(=O)N1CCC[C@H]1C(=O)N[C@@H](CCCCN)C(=O)O` [compound 17, H-D-Phe-Leu-Arg-Ile-Arg-Pro-Lys-OH], for which, at BK receptors [2], the “log[IC50], BK receptors, [3H]BK” value was −6.60 ± 0.14 and the IC50 was determined as 250 nM. In addition, the half-life in data set [1] (24 h study) is 19 h. The amount remaining at 24 h, 10 mg/mL in data set [1] (rat plasma) came out at 44 ± 12%.
For `CC[C@H](C)[C@H](NC(=O)[C@H](CCCNC(=N)N)NC(=O)[C@H](CC(C)C)NC(=O)[C@H](Cc1ccccc1)NC)C(=O)N[C@@H](CCCNC(=N)N)C(=O)N1CCC[C@H]1C(=O)N[C@@H](CCCCN)C(=O)O` [compound 20, H-NMePhe-Leu-Arg-Ile-Arg-Pro-Lys-OH], in that order: −6.06 ± 0.14, 870 nM, 15 h and 31 ± 11%.
Turning to `CCCC[C@H](NC(=O)[C@@H](N)Cc1ccccc1)C(=O)N[C@@H](CCCNC(=N)N)C(=O)N[C@H](C(=O)N[C@@H](CCCNC(=N)N)C(=O)N1CCC[C@H]1C(=O)N[C@@H](CCCCN)C(=O)O)[C@@H](C)CC` [compound 2, H-Phe-Nle-Arg-Ile-Arg-Pro-Lys-OH], at BK receptors [2], the “log[IC50], BK receptors, [3H]BK” value is −6.79 ± 0.10 and the IC50 is 160 nM.
With `CCCC[C@H](NC(=O)[C@H](CCCNC(=N)N)NC(=O)[C@H](CC(C)C)NC(=O)[C@@H](N)Cc1ccccc1)C(=O)N[C@@H](CCCNC(=N)N)C(=O)N1CCC[C@H]1C(=O)N[C@@H](CCCCN)C(=O)O` [compound 3, H-Phe-Leu-Arg-Nle-Arg-Pro-Lys-OH] (H-FLR[Nle]RPK-OH), the “log[IC50], BK receptors, [3H]BK” value on BK receptors [2] was −7.05 ± 0.09.
For `CC[C@H](C)[C@H](NC(=O)[C@@H](CCCNC(=N)N)NC(=O)[C@H](CC(C)C)NC(=O)[C@@H](N)Cc1ccccc1)C(=O)N[C@@H](CCCNC(=N)N)C(=O)N1CCC[C@H]1C(=O)N[C@@H](CCCCN)C(=O)O` [compound 15, H-Phe-Leu-D-Arg-Ile-Arg-Pro-Lys-OH], at BK receptors [2], the “log[IC50], BK receptors, [3H]BK” value is −6.51 ± 0.19 and the IC50 came out at 310 nM. Besides, in data set [1] (24 h study), the half-life was 31 h. For the same molecule, the amount remaining at 24 h, 10 mg/mL in data set [1] (rat plasma) came out at 62 ± 25%.
